ChEMBL document CHEMBL4130623, “Discovery of Highly Potent Pinanamine-Based Inhibitors against Amantadine- and Oseltamivir-Resistant Influenza A Viruses” (J Med Chem, 2018)
Calls of active or inactive are those of the source. The calls are words filed in the database; no cut-off is given here.

Legend:
Type in all cases: functional, organism-based
[1] = system: Influenza A virus; test: Antiviral activity against Influenza A virus (A/WSN/33) by CCK-8 reagent based assay; details: A/WSN/1933(H1N1)
[2] = system: Influenza A virus; test: Antiviral activity against Influenza A virus (A/HK/68) by CCK-8 reagent based assay
[3] = system: Influenza A virus; test: Antiviral activity against Influenza A virus (A/Guangzhou/GIRD/07/2009 (H1N1)) infected in MDCK cells assessed as reduction in virus-induced cytopathic effect at less than cytotoxic MCC level after 48 hrs by microscopic analysis
[4] = system: Influenza A virus; test: Antiviral activity against Influenza A virus (A/Guangzhou/GIRD/07/2009 (H1N1)) infected in MDCK cells assessed as reduction in virus-induced cytopathic effect after 48 hrs by microscopic analysis
Outline: (§1)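 MDCK monolayers (5×10^4 cells/well, grown 24 h) were rinsed twice, infected with 100 TCID50 virus for 2 h at 37 °C in 5% CO2, and the inoculum was removed. Two-fold serial compound dilutions in DMEM with 1.5 µg/mL trypsin were added and incubated 48 h at 34 °C. CPE percentage was scored by microscope and EC50 fitted by non-linear regression.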

[5] = system: Influenza A virus; test: Antiviral activity against Influenza A virus (A/WSN/33 (H1N1)) infected in MDCK cells assessed as reduction in virus-induced cytopathic effect after 48 hrs by microscopic analysis; details: A/WSN/1933(H1N1); outline: as §1
[6] = system: Influenza A virus; test: Antiviral activity against Influenza A virus (A/PR/8/34 (H1N1)) infected in MDCK cells assessed as reduction in virus-induced cytopathic effect after 48 hrs by microscopic analysis; details: A/Puerto Rico/8/1934(H1N1); outline: as §1
[7] = system: Influenza A virus; test: Antiviral activity against Influenza A virus (A/HK/68(H3N2)) infected in MDCK cells assessed as reduction in virus-induced cytopathic effect after 48 hrs by microscopic analysis; outline: as §1
[8] = system: H3N2 subtype; test: Antiviral activity against Influenza A virus (A/Aichi/2/68 (H3N2)) infected in MDCK cells assessed as reduction in virus-induced cytopathic effect after 48 hrs by microscopic analysis; details: A/Aichi/2/1968(H3N2); outline: as §1
[9] = system: Influenza A virus; test: Antiviral activity against Influenza A virus (A/duck/Guangdong/1/1996 (H7N3)) infected in MDCK cells assessed as reduction in virus-induced cytopathic effect after 48 hrs by microscopic analysis; outline: as §1
[10] = system: Influenza A virus; test: Antiviral activity against Influenza A virus (A/duck/HK/Y280/97 (H9N2)) infected in MDCK cells assessed as reduction in virus-induced cytopathic effect after 48 hrs by microscopic analysis; outline: as §1

SMILES	Activity [1]	Activity [2]	inhibition [3]	EC50 [4]	further results
Cc1ccsc1CN[C@@H]1C[C@H]2C[C@@H]([C@H]1C)C2(C)C	Active	Active	inactive		
Cc1csc(CN[C@@H]2CC3CC([C@H]2C)C3(C)C)n1 (single isomer, unassigned)	Active	Active		75000 nM	
C[C@@H]1C2CC(C[C@H]1NCc1sccc1C1CCCC1)C2(C)C (single isomer, unassigned)				690 nM	
Cc1csc(CN[C@@H]2CC3CC([C@H]2C)C3(C)C)c1 (single isomer, unassigned)	Active	Active		200 nM	
C=Cc1ccsc1CN[C@@H]1CC2CC([C@H]1C)C2(C)C (single isomer, unassigned)	Active	Active		1820 nM	
C[C@@H]1C2CC(C[C@H]1NCc1ccsc1)C2(C)C (single isomer, unassigned)	Active	Active		28600 nM	
C[C@@H]1C2CC(C[C@H]1NCc1cccs1)C2(C)C (single isomer, unassigned)	Active	Active		6420 nM	
C[C@@H]1C2CC(C[C@H]1NCc1ccoc1)C2(C)C (single isomer, unassigned)				60500 nM	
C[C@@H]1C2CC(C[C@H]1NCc1cc(C3CC3)cs1)C2(C)C (single isomer, unassigned)	Active	Active		6680 nM	
C[C@@H]1C2CC(C[C@H]1NCc1cc(Br)cs1)C2(C)C (single isomer, unassigned)	Active	Active		5160 nM	
CCCCc1ccsc1CN[C@@H]1CC2CC([C@H]1C)C2(C)C (single isomer, unassigned)	Active	Active		10300 nM	
CCCCc1csc(CN[C@@H]2CC3CC([C@H]2C)C3(C)C)c1 (single isomer, unassigned)				460 nM	
C=C(C)c1csc(CN[C@@H]2CC3CC([C@H]2C)C3(C)C)c1 (single isomer, unassigned)			inactive		
C=Cc1csc(CN[C@@H]2CC3CC([C@H]2C)C3(C)C)c1 (single isomer, unassigned)	Active	Active	inactive		
CCCc1ccsc1CN[C@@H]1CC2CC([C@H]1C)C2(C)C (single isomer, unassigned)	Active	Active	inactive		
CCCc1csc(CN[C@@H]2CC3CC([C@H]2C)C3(C)C)c1 (single isomer, unassigned)	Active	Active	inactive		
CCOc1ccsc1CN[C@@H]1CC2CC([C@H]1C)C2(C)C (single isomer, unassigned)	Active	Active	inactive		
CCc1ccc(CN[C@@H]2CC3CC([C@H]2C)C3(C)C)s1 (single isomer, unassigned)			inactive		
CCc1ccsc1CN[C@@H]1CC2CC([C@H]1C)C2(C)C (single isomer, unassigned)	Active	Active	inactive		
CCc1csc(CN[C@@H]2CC3CC([C@H]2C)C3(C)C)c1 (single isomer, unassigned)			inactive		

SMILES	Activity [1]	Activity [2]	inhibition [3]	EC50 [4]	further results
CSc1ccc(CN[C@@H]2CC3CC([C@H]2C)C3(C)C)s1 (single isomer, unassigned)	Active	Active	inactive		
C[C@@H]1C2CC(C[C@H]1NCc1cc(-c3ccccc3)cs1)C2(C)C (single isomer, unassigned)			inactive		
C[C@@H]1C2CC(C[C@H]1NCc1cc(-c3ccsc3)cs1)C2(C)C (single isomer, unassigned)			inactive		
C[C@@H]1C2CC(C[C@H]1NCc1cc(C3CCCC3)cs1)C2(C)C (single isomer, unassigned)			inactive		
C[C@@H]1C2CC(C[C@H]1NCc1cc(C3CCCCC3)cs1)C2(C)C (single isomer, unassigned)			inactive		
C[C@@H]1C2CC(C[C@H]1NCc1ccc(-c3ccc(Br)s3)s1)C2(C)C (single isomer, unassigned)			inactive		
C[C@@H]1C2CC(C[C@H]1NCc1ccc(Br)s1)C2(C)C (single isomer, unassigned)			inactive		
C[C@@H]1C2CC(C[C@H]1NCc1ccc(C(C)(C)C)s1)C2(C)C (single isomer, unassigned)			inactive		
C[C@@H]1C2CC(C[C@H]1NCc1ccc(Cl)s1)C2(C)C (single isomer, unassigned)			inactive		
C[C@@H]1C2CC(C[C@H]1NCc1ccco1)C2(C)C (single isomer, unassigned)			inactive		
C[C@@H]1C2CC(C[C@H]1NCc1cnccn1)C2(C)C (single isomer, unassigned)			inactive		
C[C@@H]1C2CC(C[C@H]1NCc1cncnc1)C2(C)C (single isomer, unassigned)			inactive		
C[C@@H]1C2CC(C[C@H]1NCc1sccc1-c1ccccc1)C2(C)C (single isomer, unassigned)			inactive		
C[C@@H]1C2CC(C[C@H]1NCc1sccc1-c1ccsc1)C2(C)C (single isomer, unassigned)			inactive		
C[C@@H]1C2CC(C[C@H]1NCc1sccc1Br)C2(C)C (single isomer, unassigned)	Active	Active	inactive		
C[C@@H]1C2CC(C[C@H]1NCc1sccc1C1CCCCC1)C2(C)C (single isomer, unassigned)			inactive		
Cc1ccc(CN[C@@H]2CC3CC([C@H]2C)C3(C)C)s1 (single isomer, unassigned)	Active	Active	inactive		
Cc1n[nH]cc1CN[C@@H]1CC2CC([C@H]1C)C2(C)C (single isomer, unassigned)			inactive		
NC12CC3CC(CC(C3)C1)C2 [AMANTADINE]				> 100000 nM	EC50 [5]: > 100000 nM; EC50 [6]: > 100000 nM; EC50 [7]: 1000 nM
CCOC(=O)C1=C[C@@H](OC(CC)CC)[C@H](NC(C)=O)[C@@H](N)C1 [OSELTAMIVIR]					EC50 [5]: 400 nM; EC50 [6]: 130 nM; EC50 [7]: 2300 nM; EC50 [8]: 990 nM; EC50 [9]: 2670 nM; EC50 [10]: > 10000 nM
